Reference: ChEMBL document CHEMBL1777788, “Synthesis and in vitro antimicrobial activities of new (cyano-NNO-azoxy)pyrazole derivatives” (2011)
Values after ≈ are worked out from the molar mass of the structure shown.

Key:
[1] = test system: Candida parapsilosis; test: Antimicrobial activity against Candida parapsilosis ATCC 22019 after 48 hrs by microdilution broth method; format: functional; settings: Lodderomyces parapsilosis, ATCC 22019, 48 h
How it was run: (§1)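 Yeasts were grown overnight on Sabouraud dextrose agar at 35°C, suspended in water, and adjusted at 530 nm to McFarland 0.5 (approximately 1-5 x 10^6 CFU/ml). They were then diluted 1:100 and 1:20 in RPMI 1640 with 0.165 M MOPS and 2% glucose. Compound in DMSO was tested at ten concentrations, 0.25–256 mg/L, with incubation at 35°C. At 48 h, MIC was read spectrophotometrically as 50% turbidity reduction versus growth control.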

[2] = test system: Candida albicans; test: Antimicrobial activity against Candida albicans isolate 31 after 48 hrs by microdilution broth method; format: functional; settings: isolate 31, 48 h; how it was run: as §1
[3] = test system: Candida albicans; test: Antimicrobial activity against Candida albicans isolate 41 after 48 hrs by microdilution broth method; format: functional; settings: isolate 41, 48 h; how it was run: as §1
[4] = test system: Candida albicans; test: Antimicrobial activity against Candida albicans isolate 47 after 48 hrs by microdilution broth method; format: functional; settings: isolate 47, 48 h; how it was run: as §1
[5] = test system: Candida albicans; test: Antimicrobial activity against Candida albicans isolate 48 after 48 hrs by microdilution broth method; format: functional; settings: isolate 48, 48 h; how it was run: as §1
[6] = test system: Pichia kudriavzevii; test: Antimicrobial activity against Candida krusei isolate 31 after 48 hrs by microdilution broth method; format: functional; settings: isolate 31, 48 h; how it was run: as §1
[7] = test system: Pichia kudriavzevii; test: Antimicrobial activity against Candida krusei isolate 43 after 48 hrs by microdilution broth method; format: functional
[8] = test system: Pichia kudriavzevii; test: Antimicrobial activity against Candida krusei isolate 48 after 48 hrs by microdilution broth method; format: functional
[9] = test system: Candida tropicalis; test: Antimicrobial activity against Candida tropicalis isolate 33 after 48 hrs by microdilution broth method; format: functional; settings: isolate 33, 48 h; how it was run: as §1
[10] = test system: Candida tropicalis; test: Antimicrobial activity against Candida tropicalis isolate 11 after 48 hrs by microdilution broth method; format: functional; settings: isolate 11, 48 h; how it was run: as §1
[11] = test system: Candida tropicalis; test: Antimicrobial activity against Candida tropicalis isolate 22 after 48 hrs by microdilution broth method; format: functional; settings: isolate 22, 48 h; how it was run: as §1
[12] = test system: Nakaseomyces glabratus; test: Antimicrobial activity against Candida glabrata isolate 30 after 48 hrs by microdilution broth method; format: functional; how it was run: as §1
[13] = test system: Nakaseomyces glabratus; test: Antimicrobial activity against Candida glabrata isolate 32 after 48 hrs by microdilution broth method; format: functional; settings: isolate 32, 48 h; how it was run: as §1
[14] = test system: Nakaseomyces glabratus; test: Antimicrobial activity against Candida glabrata isolate 46 after 48 hrs by microdilution broth method; format: functional; how it was run: as §1
[15] = test system: Nakaseomyces glabratus; test: Antimicrobial activity against Candida glabrata isolate 49 after 48 hrs by microdilution broth method; format: functional; how it was run: as §1
[16] = test system: Candida parapsilosis; test: Antimicrobial activity against Candida parapsilosis isolate 26 after 48 hrs by microdilution broth method; format: functional; settings: Lodderomyces parapsilosis, isolate 26, 48 h; how it was run: as §1
[17] = test system: Candida parapsilosis; test: Antimicrobial activity against Candida parapsilosis isolate 44 after 48 hrs by microdilution broth method; format: functional; settings: Lodderomyces parapsilosis, isolate 44, 48 h; how it was run: as §1
[18] = test system: Candida parapsilosis; test: Antimicrobial activity against Candida parapsilosis isolate 19 after 48 hrs by microdilution broth method; format: functional; settings: Lodderomyces parapsilosis, isolate 19, 48 h; how it was run: as §1
[19] = test system: Cryptococcus deneoformans; test: Antimicrobial activity against Cryptococcus neoformans var. neoformans isolate 14 after 48 hrs by microdilution broth method; format: functional; settings: isolate 14, 48 h; how it was run: as §1
[20] = test system: Cryptococcus deneoformans; test: Antimicrobial activity against Cryptococcus neoformans var. neoformans isolate 27 after 48 hrs by microdilution broth method; format: functional; settings: isolate 27, 48 h; how it was run: as §1
[21] = test system: Cryptococcus deneoformans; test: Antimicrobial activity against Cryptococcus neoformans var. neoformans isolate 30 after 48 hrs by microdilution broth method; format: functional; settings: isolate 30, 48 h; how it was run: as §1
[22] = test system: Cryptococcus deneoformans; test: Antimicrobial activity against Cryptococcus neoformans var. neoformans isolate 25 after 48 hrs by microdilution broth method; format: functional; settings: isolate 25, 48 h; how it was run: as §1
[23] = test system: Pichia kudriavzevii; test: Antimicrobial activity against Candida krusei ATCC 6258 after 48 hrs by microdilution broth method; format: functional; settings: ATCC 6258, 48 h
[24] = test system: Escherichia coli; test: Antimicrobial activity against Escherichia coli isolate after 24 hrs by microdilution broth method
[25] = test system: Proteus mirabilis; test: Antimicrobial activity against Proteus mirabilis isolate after 24 hrs by microdilution broth method
[26] = test system: Pseudomonas aeruginosa; test: Antimicrobial activity against Pseudomonas aeruginosa isolate 1 after 24 hrs by microdilution broth method; settings: isolate 1, 24 h
[27] = test system: Pseudomonas aeruginosa; test: Antimicrobial activity against Pseudomonas aeruginosa isolate 2 after 24 hrs by microdilution broth method; settings: isolate 2, 24 h
[28] = test system: Staphylococcus aureus; test: Antimicrobial activity against methicillin-susceptible Staphylococcus aureus isolate after 24 hrs by microdilution broth method
[29] = test system: Candida tropicalis; test: Antimicrobial activity against Candida tropicalis isolate 15 after 48 hrs by microdilution broth method; format: functional; settings: isolate 15, 48 h; how it was run: as §1
[30] = test system: Candida parapsilosis; test: Antimicrobial activity against Candida parapsilosis isolate 39 after 48 hrs by microdilution broth method; format: functional; settings: Lodderomyces parapsilosis, isolate 39, 48 h
How it was run: (§2)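 Yeasts grown overnight on Sabouraud dextrose agar at 35°C, suspended in sterile water, and adjusted to McFarland 0.5 at 530 nm (about 1-5 x 10^6 CFU/ml), then diluted 1:100 and 1:20 in RPMI 1640 with 0.165 M MOPS and 2% glucose. Compound in DMSO tested at ten concentrations, 0.25-256 mg/L, at 35°C. MIC read spectrophotometrically at 48 h as 50% turbidity reduction versus growth control.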

[31] = test system: Candida albicans; test: Antimicrobial activity against Candida albicans ATCC 90028 after 48 hrs by microdilution broth method; format: functional; settings: ATCC 90028, 48 h; how it was run: as §2

Row | Structure (SMILES) | MIC [1] [µg/mL] | MIC [2] [µg/mL] | MIC [3] [µg/mL] | MIC [4] [µg/mL] | MIC [5] [µg/mL] | MIC [6] [µg/mL] | MIC [7] [µg/mL] | MIC [9] [µg/mL] | MIC [10] [µg/mL] | MIC [11] [µg/mL] | MIC [13] [µg/mL] | MIC [14] [µg/mL] | MIC [15] [µg/mL] | MIC [16] [µg/mL] | MIC [17] [µg/mL] | MIC [18] [µg/mL] | MIC [19] [µg/mL] | MIC [20] [µg/mL] | MIC [21] [µg/mL] | MIC [22] [µg/mL] | further results
1 | Cc1cc(-c2c(/[N+]([O-])=N/C#N)c(C)nn2C)no1 | > 128 | 32 (≈ 130 µM) | 32 (≈ 130 µM) | 128 (≈ 520 µM) | 128 (≈ 520 µM) | 32 (≈ 130 µM) | 32 (≈ 130 µM) | > 128 | 128 (≈ 520 µM) | > 128 | 16 (≈ 65 µM) | 128 (≈ 520 µM) | 64 (≈ 260 µM) | 128 (≈ 520 µM) | 128 (≈ 520 µM) | > 128 | 8 (≈ 32.5 µM) | 8 (≈ 32.5 µM) | 8 (≈ 32.5 µM) | 8 (≈ 32.5 µM) | MIC [8]: 32 µg/mL (≈ 130 µM); MIC [12]: 128 µg/mL (≈ 520 µM); MIC [23]: 16 µg/mL (≈ 65 µM); MIC [24]: > 128 µg/mL; MIC [25]: > 128 µg/mL; MIC [26]: > 128 µg/mL; MIC [27]: > 128 µg/mL; MIC [28]: > 128 µg/mL
2 | C[C@@H]1[C@H](O)[C@@H](C)/C=C/C=C/C=C/C=C/C=C/C=C/C=C/[C@H](O[C@@H]2O[C@H](C)[C@@H](O)[C@H](N)[C@@H]2O)C[C@@H]2O[C@](O)(C[C@@H](O)C[C@@H](O)[C@H](O)CC[C@@H](O)C[C@@H](O)CC(=O)O[C@H]1C)C[C@H](O)[C@H]2C(=O)O [AMPHOTERICIN B] | 1 (≈ 1.08 µM) | 0.5 (≈ 0.541 µM) | 0.5 (≈ 0.541 µM) | 1 (≈ 1.08 µM) | 0.5 (≈ 0.541 µM) | 0.5 (≈ 0.541 µM) | – | 1 (≈ 1.08 µM) | 1 (≈ 1.08 µM) | 0.5 (≈ 0.541 µM) | 0.5 (≈ 0.541 µM) | 1 (≈ 1.08 µM) | 0.5 (≈ 0.541 µM) | 0.5 (≈ 0.541 µM) | 0.5 (≈ 0.541 µM) | 0.5 (≈ 0.541 µM) | 0.25 (≈ 0.271 µM) | 0.12 (≈ 0.13 µM) | 0.5 (≈ 0.541 µM) | 0.5 (≈ 0.541 µM) | MIC [29]: 1 µg/mL (≈ 1.08 µM); MIC [30]: 0.5 µg/mL (≈ 0.541 µM); MIC [31]: 0.5 µg/mL (≈ 0.541 µM)
3 | Cc1nn(C)c(C)c1/[N+]([O-])=N/C#N | 32 (≈ 179 µM) | 32 (≈ 179 µM) | 32 (≈ 179 µM) | 32 (≈ 179 µM) | 32 (≈ 179 µM) | 32 (≈ 179 µM) | 32 (≈ 179 µM) | 64 (≈ 357 µM) | 128 (≈ 714 µM) | 64 (≈ 357 µM) | 16 (≈ 89.3 µM) | 64 (≈ 357 µM) | 64 (≈ 357 µM) | 64 (≈ 357 µM) | 64 (≈ 357 µM) | 64 (≈ 357 µM) | 32 (≈ 179 µM) | 32 (≈ 179 µM) | 32 (≈ 179 µM) | 32 (≈ 179 µM) | MIC [8]: 32 µg/mL (≈ 179 µM); MIC [12]: 64 µg/mL (≈ 357 µM); MIC [23]: 16 µg/mL (≈ 89.3 µM); MIC [24]: > 128 µg/mL; MIC [25]: > 128 µg/mL; MIC [26]: > 128 µg/mL; MIC [27]: > 128 µg/mL; MIC [28]: > 128 µg/mL
